Data set [1] has as its target Serine/threonine-protein kinase pim-1 (Homo sapiens) (UniProt P11309). In words: Binding affinity to wild-type human partial length PIM1 (A15 to K313 residues) expressed in bacterial expression system assessed as remaining unbound target protein level at 1000 nM by Kinomescan method relative to control.
Data set [2] concerns ALK tyrosine kinase receptor (Homo sapiens), Q9UM73 [C1156Y]. In words: Binding affinity to wild-type human partial length ALK C1156Y mutant (I1088 to E1409 residues) expressed in mammalian expression system assessed as remaining unbound target protein level at 1000 nM by Kinomescan method relative to control. The gist of the method:
(§1)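 Profiled in a KINOMEscan binding panel with the inhibitor at a single concentration of 1 μM. Binding to each kinase was read out as percent of control, relative to a DMSO control. Strong binders were defined as those with a percent control value below 1.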

Data set [3] concerns the target Phosphatidylinositol 5-phosphate 4-kinase type-2 beta (Homo sapiens) (UniProt P78356). In words: Binding affinity to wild-type human full length PIP5K2B (M1 to T416 residues) expressed in bacterial expression system assessed as remaining unbound target protein level at 1000 nM by Kinomescan method relative to control. In outline:
as §1

In data set [4] the target is Cyclin-dependent kinase 1/cyclin B1 (Homo sapiens, UniProt P06493). In words: Inhibition of recombinant full length His-tagged human CDK1/CyclinB expressed in baculovirus expression system.
Data set [5] deals with Mast/stem cell growth factor receptor Kit (Homo sapiens) (UniProt P10721). In words: Binding affinity to wild-type human partial length KIT (I571 to D952 residues) expressed in bacterial expression system assessed as remaining unbound target protein level at 1000 nM by Kinomescan method relative to control.
Data set [6] concerns the target Phosphatidylinositol 5-phosphate 4-kinase type-2 gamma (Homo sapiens) (UniProt Q8TBX8). In words: Binding affinity to wild-type human partial length PIP5K2C (M1 to A421 residues) expressed in mammalian expression system assessed as remaining unbound target protein level at 1000 nM by Kinomescan method relative to control.
The target of data set [7] is Calcium/calmodulin-dependent protein kinase type II subunit delta (Homo sapiens) (UniProt Q13557). The experiment in a line: Binding affinity to wild-type human partial length CAMK2D (M1 to E329 residues) expressed in bacterial expression system assessed as remaining unbound target protein level at 1000 nM by Kinomescan method relative to control. The gist of the method: as §1

Data set [8] has as its system Tyrosine-protein kinase ABL1 (Homo sapiens), P00519 [F317L]. The experiment in a line: Binding affinity to human non-phosphorylated ABL1 F317L mutant (S229 to K512 residues) expressed in mammalian expression system assessed as remaining unbound target protein level at 1000 nM by Kinomescan method relative to control. In outline:
(§2)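 KINOMEscan competition-binding profiling across the panel of 468 kinases and mutants, with inhibitor tested at 1 μM. Binding is expressed as percent of control, with DMSO as the reference control.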

In data set [9] the target is Tyrosine-protein kinase Srms (Homo sapiens) (UniProt Q9H3Y6). In words: Binding affinity to wild-type human partial length SRMS (L208 to P488 residues) expressed in mammalian expression system assessed as remaining unbound target protein level at 1000 nM by Kinomescan method relative to control.
For data set [10], the target named is Serine/threonine-protein kinase 24 (Homo sapiens) (UniProt Q9Y6E0). The experiment in a line: Binding affinity to wild-type human partial length MST3 (A30 to S311 residues) expressed in bacterial expression system assessed as remaining unbound target protein level at 1000 nM by Kinomescan method relative to control.
The species entered for data set [11] is Homo sapiens. In words: Selectivity ratio of IC50 for recombinant full length His-tagged human CDK7/cyclin H/MNAT1 to IC50 for recombinant full length His-tagged human CDK9/CyclinT1.
Data set [12] has as its target Serine/threonine-protein kinase Nek1 (Homo sapiens) (UniProt Q96PY6). In words: Binding affinity to wild-type human partial length NEK1 (M1 to K278 residues) expressed in bacterial expression system assessed as remaining unbound target protein level at 1000 nM by Kinomescan method relative to control.
Data set [13] in a line: Cmax in beagle dog at 10 mg/kg, po by LC-MS/MS analysis. Format: ADME, organism-based, Canis lupus familiaris. Also on record: dose 10 mg/kg, route oral. Particulars: in vivo.
Data set [14] concerns Receptor-type tyrosine-protein kinase FLT3 (Homo sapiens), P36888 [K663Q]. In words: Binding affinity to human partial length FLT3 K663Q mutant (V592 to Y969 residues) expressed in bacterial expression system assessed as remaining unbound target protein level at 1000 nM by Kinomescan method relative to control. The gist of the method:
as §2

The target in data set [15] is Serine/threonine-protein kinase Nek5 (Homo sapiens) (UniProt Q6P3R8). The experiment in a line: Binding affinity to wild-type human partial length NEK5 (M1 to M279 residues) expressed in bacterial expression system assessed as remaining unbound target protein level at 1000 nM by Kinomescan method relative to control.
Data set [16] is described as follows: Oral bioavailability in mouse at 10 mg/kg by LC-MS/MS analysis. In kind it is ADME, organism-based. The following applies: in vivo.
Data set [17] can be described thus: AUC (0 to t) in Sprague-Dawley rat at 20 mg/kg, po by LC-MS/MS analysis. In kind it is ADME, organism-based. The following applies: in vivo. In outline:
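Non-compartmental PK. Male SD rats 190-210 g, mice and beagle dogs acclimatized one week, fasted 12 h with water, split into iv and po groups (mice 48, rats 6, dogs 6). iv 3/3/2 mg/kg (mice/rats/dogs); po 10/20/10 mg/kg; vehicle DMSO in 5% glucose water. Blood at 2 or 5 to 720 min; plasma protein-precipitated with methanol, caffeine internal standard, LC-MS/MS.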

The target of data set [18] is Interleukin-1 receptor-associated kinase 4 (Homo sapiens) (UniProt Q9NWZ3). In words: Binding affinity to wild-type human partial length IRAK4 (M1 to S460 residues) expressed in mammalian expression system assessed as remaining unbound target protein level at 1000 nM by Kinomescan method relative to control. The gist of the method: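 KINOMEscan binding panel of 468 kinases/mutants. Inhibitor was tested at a single concentration of 1 μM. Binding is reported as percent of control, defined relative to a DMSO control.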

Data set [19] is filed under the species Homo sapiens. The experiment in a line: Selectivity ratio of IC50 for recombinant GST-tagged human CDK3/cyclin E1 to IC50 for recombinant full length His-tagged human CDK9/CyclinT1.
Data set [20] concerns the target Tyrosine-protein kinase ITK/TSK (Homo sapiens) (UniProt Q08881). In words: Binding affinity to wild-type human partial length ITK (R335 to L620 residues) expressed in bacterial expression system assessed as remaining unbound target protein level at 1000 nM by Kinomescan method relative to control.
Data set [21] addresses MAP/microtubule affinity-regulating kinase 4 (Homo sapiens) (UniProt Q96L34). The experiment in a line: Binding affinity to wild-type human partial length MARK4 (K29 to G340 residues) expressed in bacterial expression system assessed as remaining unbound target protein level at 1000 nM by Kinomescan method relative to control.
The species entered for data set [22] is Homo sapiens. The experiment in a line: Selectivity ratio of IC50 for recombinant GST-tagged inactive state of human CDK16 (108 to end residues)/cyclin Y (2 to end residues) to IC50 for recombinant full length His-tagged human CDK9/CyclinT1.
Data set [23] has as its target Serine/threonine-protein kinase WNK4 (Homo sapiens) (UniProt Q96J92). The experiment in a line: Binding affinity to wild-type human partial length WNK4 (A31 to D461 residues) expressed in mammalian expression system assessed as remaining unbound target protein level at 1000 nM by Kinomescan method relative to control.

The values below come from ChEMBL document CHEMBL4261600 (Eur J Med Chem, 2018).

In general, IC50 refers to the concentration at which inhibition is half-maximal. Broadly, the Cmax is the maximum level reached in the sampled fluid or tissue. By bioavailability is commonly meant dose-corrected exposure relative to a reference, in per cent. The low end stands for little systemic uptake, the high end for much systemic uptake. Usually AUC(0-t) stands for the area under the concentration-time curve up to a stated or last time point. Lower therefore signals less exposure. As for `COCCN[C@H]1CC[C@H](Nc2cc(-c3csc(NCC4(C#N)CCOCC4)n3)c(Cl)cn2)CC1`, the Activity in data set [1] came out at 55%; in [2], 86%; in data set [3], 100%; in data set [5] it was 91%; in data set [6], 59%; in data set [7], 83%. Moreover, the Activity in data set [8] turned out to be 100%; in data set [9] it was 89%; in data set [10], 90%; in [12] it was 85%; in [14] it was 97%; in data set [15], 90%. For the same compound, the Activity in data set [18] was found to be 81%; in data set [20], 84%; in data set [21], 87%; in [23], 100%. Besides, in [4], the IC50 was 1340 nM. Also, the Ratio IC50 in the data set listed under Homo sapiens [11] is above 1000; in the data set filed under Homo sapiens [19] it was above 1000; in the data set listed under Homo sapiens [22], 300. This compound also came in with a Cmax in [13] of 771 ng/mL. Also, in data set [16], the bioavailability turned out to be 45%. Further, the AUC(0-t) in [17] worked out at 1780 ng·h/mL.
